From ChEMBL document CHEMBL1133507, “Novel bronchodilators: synthesis, transamination reactions, and pharmacology of a series of pyrazino[2,3-c][1,2,6]thiadiazine 2, 2-dioxides” (2000)
Values after ≈ are worked out from the molar mass of the structure shown. Active and inactive are the calls of the source. No cut-off for these calls is given here.

Tests used:
Assay type in all cases: functional
[1] = organism: Cavia porcellus; test: Bronchodilatory activity in vitro by tracheal tone inhibition at 30 ug/mL in guinea pig tracheal muscle.; details: Muscle tissue
Summary of the method: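 In vitro tracheal relaxation. Percent inhibition was recorded with 30 µg/mL test compound, each concentration assayed in duplicate. Inhibition above 50% was taken as pharmacologically significant.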

[2] = organism: Cavia porcellus; test: Tracheal relaxing activity expressed as minimum inhibitory concentration required to obtain a inhibitory response by more than 50%
Summary of the method: (§1)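 Tracheal relaxation was tested over several concentrations, each in duplicate. The value is the lowest concentration (µg/mL) giving more than 50% inhibition of the response.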

[3] = organism: Cavia porcellus; test: Tracheal relaxing activity expressed as minimum inhibitory concentration required to obtain a inhibitory response by more than 50%; NA denotes no activity at 30 ug/mL.; summary of the method: as §1

| SMILES | MIC [2] [µg/mL] | MIC [3] | inhibition at 30 µg/mL [1] [%] |
| --- | --- | --- | --- |
| CCN1c2nc(-c3ccccc3)c(C)nc2C(N)=NS1(=O)=O | 3 (≈ 9.45 µM) |  | 100 |
| CCc1nc2c(nc1C)C(NN)=NS(=O)(=O)N2CC | 30 (≈ 106 µM) |  | 72 |
| CCN1c2nc(-c3ccccc3)c(Br)nc2C(N)=NS1(=O)=O | 30 (≈ 78.5 µM) |  | 63 |
| CCOC(=O)CN1c2nc(C)c(C)nc2C(N)=NS1(=O)=O |  | inactive | 15 |
| CCc1nc2c(nc1C)C(NC)=NS(=O)(=O)N2CC | 30 (≈ 106 µM) |  | 75 |
| CCc1nc2c(nc1C)C(NCCO)=NS(=O)(=O)N2CC |  | inactive | 41 |
| CCOC(=O)CN1c2nc(-c3ccccc3)cnc2C(N)=NS1(=O)=O | 10 (≈ 27.7 µM) |  | 72 |
| CCc1nc2c(nc1C)C(NCCN(C)C)=NS(=O)(=O)N2CC |  | inactive | 34 |
| CCN1c2nc(-c3ccccc3)cnc2C(N)=NS1(=O)=O | 3 (≈ 9.89 µM) |  | 95 |
| CCN1c2nc(-c3ccccc3)c(-c3ccccc3)nc2C(N)=NS1(=O)=O |  | inactive | 24 |
| CCN1c2ncc(C)nc2C(NCc2ccccc2)=NS1(=O)=O |  | inactive | 27 |
| CCN1c2nc(C)c(C)nc2C(N)=NS1(=O)=O |  |  | 33 |
| CN1c2nc(-c3ccccc3)cnc2C(NN)=NS1(=O)=O | 10 (≈ 32.9 µM) |  | 81 |
| CN1c2nc(-c3ccccc3)cnc2C(NCCN)=NS1(=O)=O |  | inactive | 6 |
| CCN1c2nc(C)c(-c3ccccc3)nc2C(N)=NS1(=O)=O | 30 (≈ 94.5 µM) |  | 93 |
| Cc1nc2c(nc1C)N(C)S(=O)(=O)N=C2NCc1ccccn1 |  | inactive | 31 |
| Cn1c(=O)c2nc[nH]c2n(C)c1=O.O [THEOPHYLLINE] | 30 |  | 60 |
| CCN1c2nc(-c3ccccc3)cnc2C(NCc2ccccc2)=NS1(=O)=O |  | inactive | 20 |
| CCNC1=NS(=O)(=O)N(CC)c2ncc(-c3ccccc3)nc21 | 10 (≈ 30.2 µM) |  | 74 |
| CCNC1=NS(=O)(=O)N(CC)c2ncc(C)nc21 | 30 (≈ 111 µM) |  | 63 |
| CCN1c2nccnc2C(N)=NS1(=O)=O |  | inactive | 13 |

Continued, in another order:

| MIC [2] [µg/mL] | MIC [3] | SMILES | inhibition at 30 µg/mL [1] [%] |
| --- | --- | --- | --- |
| 30 (≈ 111 µM) |  | CCCN1c2nc(C)c(C)nc2C(N)=NS1(=O)=O | 58 |
| 30 (≈ 92.7 µM) |  | CN1c2nc(-c3ccccc3)c(Cl)nc2C(N)=NS1(=O)=O | 86 |
| 30 (≈ 104 µM) |  | CN1c2ncc(-c3ccccc3)nc2C(N)=NS1(=O)=O | 56 |
| 10 (≈ 35.5 µM) |  | CCN1c2nc3c(nc2C(N)=NS1(=O)=O)CCCC3 | 82 |
|  | inactive | CCc1nc2c(nc1C)C(N)=NS(=O)(=O)N2CC | 0 |
| 30 (≈ 106 µM) |  | CCN1c2ncc(C(C)(C)C)nc2C(N)=NS1(=O)=O | 86 |
| 30 (≈ 124 µM) |  | CCN1c2ncc(C)nc2C(N)=NS1(=O)=O | 67 |
| 10 (≈ 35.5 µM) |  | CN1c2nc3c(nc2C(N)=NS1(=O)=O)CCCCC3 | 88 |
|  | inactive | CCCc1nc2c(nc1C)C(N)=NS(=O)(=O)N2CC | 34 |
|  | inactive | CCOC(=O)CN1c2ncc(C)nc2C(N)=NS1(=O)=O | 20 |
|  | inactive | CCc1nc2c(nc1CC)N(CC)S(=O)(=O)N=C2N | 0 |
|  | inactive | Cc1cnc2c(n1)C(N)=NS(=O)(=O)N2C | 45 |
| 30 (≈ 118 µM) |  | CCc1cnc2c(n1)N(CC)S(=O)(=O)N=C2N | 80 |
| 30 (≈ 106 µM) |  | CCCN1c2nc(CC)c(C)nc2C(N)=NS1(=O)=O | 51 |
|  | inactive | CN1c2nccnc2C(N)=NS1(=O)=O | 22 |
| 10 (≈ 39.2 µM) |  | CCc1cnc2c(n1)C(N)=NS(=O)(=O)N2CC | 72 |
| 10 (≈ 35.3 µM) |  | CCCCc1nc2c(nc1C)C(N)=NS(=O)(=O)N2C | 64 |
|  | inactive | CCN1c2nc(C)cnc2C(N)=NS1(=O)=O | 42 |
| 30 (≈ 111 µM) |  | CCN1c2ncc(C(C)C)nc2C(N)=NS1(=O)=O | 57 |
| 30 (≈ 111 µM) |  | Cc1nc2c(nc1C)N(CCO)S(=O)(=O)N=C2N | 59 |
|  | inactive | Cc1nc2c(nc1C)N(CC(=O)O)S(=O)(=O)N=C2N | 13 |
| 10 (≈ 37.1 µM) |  | CCc1nc2c(nc1C)N(CC)S(=O)(=O)N=C2N | 95 |
|  | inactive | CCN1c2nc(C(C)C)c(C(C)C)nc2C(N)=NS1(=O)=O | 0 |
| 10 (≈ 31.2 µM) |  | CCN1c2nc(C)c(Br)nc2C(N)=NS1(=O)=O | 88 |
| 10 (≈ 37.1 µM) |  | CCCc1cnc2c(n1)C(N)=NS(=O)(=O)N2CC | 90 |
|  | inactive | Cc1nc2c(nc1-c1ccccc1)C(N1CCCC1)=NS(=O)(=O)N2C | 10 |
| 3 (≈ 12.4 µM) |  | Cc1nc2c(nc1C)N(C)S(=O)(=O)N=C2N | 92 |
|  | inactive | CCN1c2ncc(-c3ccccc3)nc2C(N)=NS1(=O)=O | 20 |
| 3 (≈ 11.8 µM) |  | CCc1nc2c(nc1C)C(N)=NS(=O)(=O)N2C | 95 |
| 30 (≈ 106 µM) |  | CCN1c2nc(C(C)C)c(C)nc2C(N)=NS1(=O)=O | 55 |
